Published values collected from several papers.
Compare with care: the assays were run in different laboratories.
EGFR L861Q: Epidermal growth factor receptor (EGFR, Homo sapiens, UniProt P00533, L861Q)
EGFR: Epidermal growth factor receptor (EGFR, Homo sapiens, UniProt P00533)
EGFR L858R: Epidermal growth factor receptor (EGFR, Homo sapiens, UniProt P00533, L858R)
EGFR L858R/T790M: Epidermal growth factor receptor (EGFR, Homo sapiens, UniProt P00533, L858R/T790M)
EGFR T790M: Epidermal growth factor receptor (EGFR, Homo sapiens, UniProt P00533, T790M)
EGFR G719C: Epidermal growth factor receptor (EGFR, Homo sapiens, UniProt P00533, G719C)
EGFR del746-750: Epidermal growth factor receptor (EGFR, Homo sapiens, UniProt P00533, del746-750)

| SMILES | target | test | conditions | endpoint | result |
| --- | --- | --- | --- | --- | --- |
| COc1cc2ncnc(Nc3ccc(Oc4ccccc4)cc3C)c2cc1OC | EGFR L861Q | enzyme activity, inhibitor | 1 µM | inhibition | 76% |
| Cc1cnn2ncc(-c3ccnc(N(C)C)n3)c2c1 | EGFR L861Q | binding | 1 µM | remaining binding | 70% |
| N#CCCc1ccc2c(c1)-c1[nH]c3ccc([N+](=O)[O-])cc3c1CC(=O)N2 | EGFR | cell-free assay | 0.5 µM | remaining signal | 94.4% |
| Cc1cnc(NC2CCOCC2)nc1-n1cnc(C(=O)NC(CN)c2cc(F)cc(Cl)c2)c1 (centres unmarked) | EGFR L858R | enzyme activity, inhibitor, radiometric | 1 µM | remaining activity | 112% |
| CCC(=O)Nc1cc(Nc2nc(N3CCc4sccc4C3)c3cccnc3n2)c(OC)cc1N1CCC(N(C)C)CC1 | EGFR L858R/T790M | enzyme activity, inhibitor, ELISA | 0.1 µM | inhibition | 22.5% |
| O=C(O)[C@@H]1[C@@H](Cn2nnc3ccccc3c2=O)CC[C@H]1C(=O)c1ccc(OCCC2CCOCC2)cc1 | EGFR T790M | cell-free assay, competition with immobilised ligand | 1 µM | remaining binding | 94% |
| C=C(Cl)C(=O)Nc1cc(Nc2nc(Nc3cnn(C)c3)c3sccc3n2)c(OC)cc1N1CCN(C)CC1 | EGFR L858R/T790M | enzyme activity, inhibitor, ELISA | 0.1 µM | inhibition | 54.1% |
| O=C1Nc2ccc(Cl)cc2C1=Cc1cc(Cl)c(O)c(Cl)c1 | EGFR | cell-free assay | 0.5 µM | remaining signal | 93.5% |
| CC(C)[C@@H]1NC(=O)[C@H](CCCNC(=N)N)NC(=O)[C@H](Cc2ccc(O)cc2)NC(=O)[C@H](C(C)C)NC(=O)[C@H](C(C)C)NC(=O)[C@H](CCCNC(=N)N)NC(=O)[C@H](CC(=O)O)NC(=O)[C@H](CC(=O)O)NC(=O)CCNC(=O)[C@H](Cc2ccc(O)cc2)NC(=O)[C@H](Cc2ccc(O)cc2)NC(=O)[C@H](Cc2ccccc2)NC(=O)[C@@H](Cc2ccc(O)cc2)NC(=O)CSC[C@@H](C(=O)NCC(N)=O)NC(=O)CCNC1=O | EGFR | binding, SPR |  | kon | 258000 M⁻¹ s⁻¹ |
| COc1cc2ncnc(Nc3ccc(Oc4ccccc4)c(C)c3C)c2cc1OC | EGFR L858R/T790M | enzyme activity, inhibitor | 1 µM | inhibition | 17% |
| Cc1cc(NC(=O)c2cccc3cc(-c4cccc5[nH]nc(N)c45)ccc23)ccc1F | EGFR L861Q | enzyme activity, inhibitor | 0.1 µM | activity vs control | 95% |
| O=c1nc(-c2ccccn2)sc2ccccc12 | EGFR G719C | cell-free assay, competition with immobilised ligand | 1 µM | remaining binding | 77% |
| CN(c1nccc(-c2cnn3ncccc23)n1)C1CC1 | Epidermal growth factor receptor (EGFR, Homo sapiens, UniProt P00533, G719S) | binding | 1 µM | remaining binding | 100% |
| CC(C)(O)[C@H]1CC[C@H](Nc2ccc3ncc(-c4cccc(C(F)(F)F)c4)n3n2)CC1 | EGFR | enzyme activity, inhibitor | 1 µM | remaining activity | 80% |
| Cc1ccc(C(=O)Nc2ccc(CN3CCN(C)CC3)c(C(F)(F)F)c2)cc1C#Cc1cnc2cccnn12 | EGFR T790M | cell-free assay | 23.5 nM | remaining signal | 94% |
| COc1cc(-c2cc(-c3ccc(N4CCNCC4)cc3)cnc2N)cc(OC)c1OC | EGFR L858R | enzyme activity, inhibitor | 0.1 µM | inhibition | 26% |
| CCCCN(CCCC)C(=O)CN1C[C@@H](c2cc(OC)c3c(c2)OCO3)[C@H](C(=O)O)[C@H]1CC(C)(C)CCC | Epidermal growth factor receptor (EGFR, Homo sapiens, UniProt P00533, del747-752/P753S) | cell-free assay, competition with immobilised ligand | 1 µM | remaining binding | 75.9% |
| N[C@H]1CCN(c2nccc(-c3cnn4ncccc34)n2)C1 | EGFR T790M | binding | 1 µM | remaining binding | 79% |
| CSc1cccnc1N1CCN(Cc2nc3ccccc3[nH]2)CC1 | EGFR L858R | cell-free assay, competition with immobilised ligand | 1 µM | remaining binding | 100% |

| SMILES | target | test | conditions | endpoint | result |
| --- | --- | --- | --- | --- | --- |
| F[C@@H]1CCN(c2nccc(-c3cnn4ncccc34)n2)C1 | EGFR G719C | binding | 1 µM | remaining binding | 100% |
| Cc1ccc(NC(=O)c2ccc(C)c(C(F)(F)F)c2)cc1C#Cc1nn(C2CCC(O)CC2)c2ncnc(N)c12 (centres unmarked) | EGFR T790M | cell-free assay | 10 µM | remaining signal | 4% |
| c1nc2c(Nc3ccc4c(c3)OCCO4)nc(Nc3ccc4c(c3)OCCO4)nc2[nH]1 | EGFR | enzyme activity, inhibitor | 10 µM | activity vs control | 3.5% |
| COc1cc(Nc2c(C#N)cnc3cc(OCCCN4CCN(C)CC4)c(OC)cc23)c(Cl)cc1Cl | EGFR | cell-free assay | 0.5 µM | remaining signal | 3.84% |
| Nc1ncnc2occ(-c3ccc(NC(=O)Nc4cc(C(F)(F)F)ccc4F)cc3)c12 | EGFR T790M | cell-free assay | 20 µM | remaining signal | 12% |
| CC(C)[C@@H]1NC(=O)CC(c2ccccc2)NC(=O)CC(CCC(N)=O)NC(=O)[C@H](Cc2ccc(O)cc2)NC(=O)[C@H](Cc2ccc(O)cc2)NC(=O)[C@H](Cc2ccccc2)NC(=O)[C@@H](Cc2ccc(O)cc2)NC(=O)CSC[C@@H](C(=O)NCC(N)=O)NC(=O)CCNC(=O)[C@H](CCCNC(=N)N)NC(=O)[C@H](CCCNC(=N)N)NC(=O)[C@H](Cc2ccc(O)cc2)NC(=O)[C@H](C(C)C)NC(=O)[C@H](C(C)C)NC(=O)[C@H](CC(N)=O)NC1=O (some centres unmarked) | EGFR | binding, SPR |  | kon | 165000 M⁻¹ s⁻¹ |
| O=C(Nc1cnc(Oc2ccc(F)cc2)nc1)N1CCc2ncccc2[C@@H]1c1ccc(F)cc1 | EGFR del746-750 | cell-free assay, competition with immobilised ligand | 1 µM | remaining binding | 100% |
| C=CC(=O)Nc1cc(Nc2nc(N3CCc4sccc4C3)c3cccnc3n2)c(OC)cc1N1CCOCC1 | EGFR L858R/T790M | enzyme activity, inhibitor, ELISA | 0.1 µM | inhibition | 23.5% |
| C[C@H](c1ccnc(Nc2nc3ccc(-c4cc(N(C)C)ncn4)cc3[nH]2)c1)N1CCN(C(=O)CC(F)(F)F)CC1 | Epidermal growth factor receptor (EGFR, Homo sapiens, UniProt P00533, A750P/del747-749) | cell-free assay, competition with immobilised ligand | 0.1 µM | remaining binding | 89% |
| Cc1ccc(C(=O)NCc2ccsc2)cc1C#Cc1cn(C(C)C)c2ncnc(N)c12 | EGFR L858R | enzyme activity, inhibitor | 1 µM | activity vs control | 56% |
| CCC(=O)Nc1cc(Nc2nc(N3CCc4sccc4C3)c3cccnc3n2)c(OC)cc1N(C)C | EGFR L858R/T790M | enzyme activity, inhibitor, ELISA | 0.1 µM | inhibition | 6% |
| O=C(Nc1cnn(-c2csc(C(=O)NC3COC3)c2)c1)Nc1c(F)cccc1Cl | EGFR | enzyme activity, inhibitor | 5 µM | remaining activity | 89.4% |
| CC/C(=N\NC(=O)NCc1cccc(O)c1)c1ccc(O)c(C)c1O | EGFR L861Q | enzyme activity, inhibitor | 0.1 µM | inhibition | 0.4% |
| N#C/C(=C\c1ccc(O)c(O)c1)C(=O)NCc1ccccc1 | EGFR | cell-free assay | 0.5 µM | remaining signal | 72.4% |
| Cn1nc(C(=O)NCc2ccc(C(=O)O)cc2)cc1-c1ccc2[nH]ccc2c1 | Epidermal growth factor receptor (EGFR, Homo sapiens, UniProt P00533, del752-759) | cell-free assay, competition with immobilised ligand | 0.1 µM | remaining binding | 94% |
| c1cnn2ncc(-c3ccnc(N4CCC45COC5)n3)c2c1 | EGFR del746-750 | binding | 1 µM | remaining binding | 89% |
| O=C1CCc2cc(Nc3cc(OC4CCOCC4)c([N+](=O)[O-])cc3Cl)ccc2N1 | EGFR T790M | cell-free assay, competition with immobilised ligand | 1 µM | remaining binding | 85% |
| C[C@H]1CCN(c2nccc(-c3cnn4ncccc34)n2)C1 | EGFR G719C | binding | 1 µM | remaining binding | 85% |
| O=C(c1ccc(Nc2ncc(Cl)c(-c3ccc(Cl)s3)n2)cc1)N1CCC(N2CCCC2)CC1 | EGFR T790M | binding, competition with immobilised ligand | 1 µM | remaining binding | 63% |
